Screening data as filed in PubChem BioAssay.
NSD2 inh: NSD2 histone methyltransferase inhibitors, primary screen, biochemical, AlphaScreen, single concentration, set 2; NSD2 peptide methylation, 120 min; inhibition, % at 12.5 µM; hit rate 0.54% among 310,000; AID 743445, 2014; in the data active means inhibition above about 50%
MBD2 inh: inhibitors of MBD2 binding to methylated DNA, primary screen, biochemical, TR-FRET, DNA-binding domain, human; Methyl-CpG-binding domain protein 2 (Homo sapiens), Q9UBB5; MBD2 binding to methylated oligonucleotide; inhibition, % at 4.4 µM; hit rate 0.31% among 370,000; AID 686964, 2013; in the data active means inhibition above about 13%
LEDGF integ inh: blockers of LEDGF/p75-dependent integrase strand transfer – biochemical, TR-FRET, high throughput, primary screen; HIV-1 integrase (with human LEDGF/p75); TR-FRET IN-LEDGF/p75 DNA integration, Eu/Cy5; inhibition, % at 3.7 µM; hit rate 0.64% among 370,000; AID 743269, 2014;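 active means inhibition above the screen-wide mean plus 3 SD, cut at about 13% in these data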;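 further: signal is the Cy5 over europium emission ratio at 671 and 618 nm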
Casp6 inh: human caspase-6 inhibitors, primary screen, biochemical, VEID-R110 fluorescence, single point, set 2. inhibition, % at 12.5 µM. hit rate 0.53% among 350,000. purified caspase-6, Z-VEID-R110 cleavage fluorescence. P55212;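 active means mean inhibition across replicates at least about 35%, with every replicate also reaching that limit, limit read from the data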
TDP2 inh: human TDP2 enzyme inhibitors, primary screen, biochemical, epi absorbance, recombinant enzyme | inhibition, % at 12.8 µM | T5PNP hydrolysis, p-nitrophenol absorbance 415 nm | hit rate 0.34% among 370,000 | Tyrosyl-DNA phosphodiesterase 2 (Homo sapiens), O95551 | AID 720702, 2013;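 active means inhibition above the mean of all tested compounds plus 3 SD, set per campaign, cut at about 25% in these data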
Target sequence (O95551 whole entry, looked up): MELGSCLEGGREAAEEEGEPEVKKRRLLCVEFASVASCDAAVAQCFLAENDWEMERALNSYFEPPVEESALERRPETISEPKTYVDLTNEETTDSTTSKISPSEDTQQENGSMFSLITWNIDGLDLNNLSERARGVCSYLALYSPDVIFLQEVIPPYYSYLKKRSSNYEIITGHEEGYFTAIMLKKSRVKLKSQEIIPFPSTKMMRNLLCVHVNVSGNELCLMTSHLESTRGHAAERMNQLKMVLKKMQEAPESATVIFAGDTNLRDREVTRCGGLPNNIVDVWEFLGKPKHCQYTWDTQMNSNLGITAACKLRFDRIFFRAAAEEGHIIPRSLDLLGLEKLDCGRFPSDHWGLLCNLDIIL
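Test system: human TDP2 enzyme; Input: 120 nM TDP2 per well; Buffer or medium: Mg2+-containing Tris-HCl buffer, pH 7.5; Reagent: 5 mM T5PNP; Dosing: 12.8 µM single point, 1% DMSO; Incubation: reaction 2 h, 37 °C; Detection: p-Nitrophenol epi absorbance; Read-out: % inhibition relative to enzyme-containing and enzyme-free wells; Replicates: single well per compound.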
UHRF1 binding: UHRF1 methylated DNA binding inhibitors, primary screen, counter-screen for MBD2 inhibitor project, biochemical, TR-FRET, human UHRF1, single concentration. inhibition, % at 4.4 µM. hit rate 0.75% among 370,000. E3 ubiquitin-protein ligase UHRF1 (Homo sapiens), Q96T88. UHRF1 binding to methylated oligo. AID 687016, 2013; in the data active means inhibition above about 21%;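 further: UHRF1 SRA domain binding a hemimethylated CpG hairpin DNA probe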
Alpha artifact: AlphaScreen signal interference with preloaded methylated product, dose response, artefact control for NSD2 inhibitor project, biochemical, cherry-picked samples. AC35, µM (highest dose often 10 µM). shares compounds with NSD2 inh. AlphaScreen artifact counterscreen, preloaded methylated H4 peptide. AID 1053174, 2014. hit rate 9.4% among 1,500; call rule not given here
Of the large screens only hits and unclear results are named; the others gave an inactive call (follow-up assays come after a bar, where shown). Hits are enriched below; roughly 1.8% of the tested compounds scored in any of these assays.

CC(=O)Nc1ccc(S(=O)(=O)N2CCC(NC(=O)C(Cc3ccc(C)cc3)NC(C)=O)CC2)cc1 (stereo not drawn)	none
CC(C)c1ccc(NC(=S)N2CCCC(c3ccc(F)cc3)=N2)cc1	NSD2 inh 60 | Alpha artifact inactive
COc1ccc(Br)cc1CNC(=O)C1CCN(c2nnc(N3CCCC3=O)s2)CC1	none
CCOC(=O)c1[nH]c(C)c(C(=O)OC)c1C	none
COc1cccc(NC(=O)N2[C@@H]3CNC[C@H]2C3c2ccc(/C=C/c3ccccc3)cc2)c1 (stereo partly drawn)	none (no result: NSD2 inh, MBD2 inh, LEDGF integ inh, TDP2 inh, UHRF1 binding)
COc1ccc(-c2nn(-c3ccccc3)cc2C(=O)Nc2ccc(C(=O)O)cc2)cc1	NSD2 inh 73 | Alpha artifact inactive
O=C(O)c1ccc(NC(=S)NC(=O)C(c2ccccc2)c2ccccc2)cc1	none
N#Cc1c(SCC(=O)Nc2nc3ccc(Br)cc3s2)sc2c(O)cc(=O)[nH]c12	none (no result: NSD2 inh)
O=C(c1cccc(S(=O)(=O)Nc2ccccc2Cl)c1)N1CCCCCC1	none
COc1ccc(S(=O)(=O)Nc2ccc3c(c2)C(=O)N(C)C[C@@H](OC)[C@H](C)CN(C)[C@H](C)CO3)cc1	none (no result: NSD2 inh, MBD2 inh, LEDGF integ inh, TDP2 inh, UHRF1 binding)
CCOc1ccc(C2=Nn3c(nnc3-c3ccccc3OC)SC2)cc1	none (no result: Casp6 inh)
COc1ccc(CNC(=O)c2nnn(-c3cccc(C(F)(F)F)c3)c2N)cc1	NSD2 inh 51 | Alpha artifact inactive
COc1ccc2[nH]c(=O)c(C(=O)O)cc2c1	none
Oc1cccc(NC(=S)N=Nc2c(O)[nH]c3ccc(Br)cc23)c1	NSD2 inh 67 | Alpha artifact inactive
O=C(NCc1ccco1)c1ccc(F)c(S(=O)(=O)N2CCCCC2)c1	none
Nc1nc(=S)c2ncn(C3OC(CO)C(O)C3O)c2[nH]1 (stereo not drawn)	NSD2 inh 52 (no result: Casp6 inh) | Alpha artifact inactive
CN1/C(=C\C(=O)COC(=O)c2ccc(O)c(O)c2)C(C)(C)c2ccccc21	NSD2 inh 56 | Alpha artifact inactive
CO[C@H]1CC[C@H]2CCN(C)C(=O)[C@H](C)[C@@H](OC)CN(C)C(=O)c3cccc(C#N)c3OC[C@H]1O2	none (no result: NSD2 inh, MBD2 inh, LEDGF integ inh, TDP2 inh, UHRF1 binding)
CCOC(=O)CN(C(=O)COc1nc(-c2ccccc2)cc(C)c1C#N)c1ccccc1	NSD2 inh 71 | Alpha artifact inactive
CCCCC1=CC2=CC(=O)C(C)(OC(=O)CC)C(=O)C2=CO1 (stereo not drawn)	none (no result: NSD2 inh)
CC(=O)N(C)c1ccc(N=Nc2c(C)[nH]n(C(N)=S)c2=O)cc1	NSD2 inh 80 | Alpha artifact inactive
CC(=O)N1CCOc2ccc(S(=O)(=O)NCCc3ccc(S(N)(=O)=O)cc3)cc21	none
COc1ccc(-c2csc(Nc3ccc(S(=O)(=O)Nc4cc(C)on4)cc3)n2)cc1C	NSD2 inh 63 | Alpha artifact inactive
O=C1NC(=S)S/C1=C\c1cc2ccccc2nc1N1CCCCC1	NSD2 inh 83, UHRF1 binding 78 | Alpha artifact inactive
O=C(CSc1ccc(-c2cccnc2)nn1)N1CCCC1	NSD2 inh 52 | Alpha artifact inactive
COc1ccccc1C(=O)Nc1ccc2c(c1)OC[C@@H](C)N(C)C[C@H](C)[C@@H](OC)CN(C)C2=O	none (no result: NSD2 inh, MBD2 inh, LEDGF integ inh, TDP2 inh, UHRF1 binding)
